The results in this text go back to ChEMBL document CHEMBL4513216, “Probing the Open Global Health Chemical Diversity Library for Multistage-Active Starting Points for Next-Generation Antimalarials” (ACS Infect Dis, 2020).

The data set can be described thus: Toxicity liver stage against HepG2, at 10uM. The format is cell-based. Details: test concentration 10 uM, cell line HepG2-A16-CD81EGFP. The settings on record: human, HepG2-A16-CD81EGFP cells; read-out: INHIBITION
In short, it runs like this: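 Uninfected HepG2-A16-CD81EGFP cells, 3 × 10^3 per well, 1536-well, plated on prespotted compound at 10 μM final, parasite-free screening media added to match infected plates; puromycin 10 μM positive, DMSO 0.5% negative; run in parallel with 48 h PbLuc assay at 37 °C, 5% CO2; viability by CellTiter-Glo luminescence, normalized to controls.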
As to `Cn1nc(C(=O)N2CC(Oc3nc4c(Cl)cccc4s3)C2)ccc1=O`, the cytotoxicity at 10 µM was determined as 1.48%.

Regarding `CC(=O)N1CC(=O)N(c2cnn(C)c2)CC12CCN(Cc1ccco1)C2` (stereo unspecified), the cytotoxicity at 10 µM is 2.41%.

Take `CC1CCC2(CC1)Nc1ccccc1CO2` (stereo unspecified): the cytotoxicity at 10 µM was 4.81%.

In the case of `O=C(Cc1ccc2c(c1)OCC2)Nc1nc[nH]n1`, the cytotoxicity at 10 µM is -2.94%.

As to `COc1cc(C2SCC(=O)Nc3ccsc32)cc(OC)c1OC` (stereo unspecified), the cytotoxicity at 10 µM was -1.88%.

As to `CN(C)S(=O)(=O)N1CCC2(COCc3cnc(-c4ccccc4)nc32)C1` (stereo unspecified), the cytotoxicity at 10 µM is -13.6%.

`CCn1nc(C)c(NC(=O)c2cc(NC(=O)C3CC3)n(C)n2)c1C`: the cytotoxicity at 10 µM was -0.916%.

Turning to `c1ccc(C2Cn3ccnc3CN2Cc2ncc[nH]2)cc1` (stereo unspecified), the cytotoxicity at 10 µM was -2.8%.

Consider `CCOc1ccc(CN2CCOCC2c2[nH]ncc2C)cc1CO` (stereo unspecified), for which the cytotoxicity at 10 µM is -2.92%.

With `Cn1ccc2cc(CC3COCCN(C(=O)c4cccnc4)C3)ccc21` (stereo unspecified), the cytotoxicity at 10 µM was 7.24%.

Turning to `CC(=O)N1CCC1c1cc(N2CCSCC2)nc(C)n1` (stereo unspecified), the cytotoxicity at 10 µM was 6.53%.

As to `CCc1nc(N2CCOCC2)ncc1C(=O)NC(c1cccs1)C(C)C` (stereo unspecified), the cytotoxicity at 10 µM was 12.3%.

For `Cc1c(C(=O)N[C@@H]2CC[C@@H](N3CCCC3)[C@@H]2O)[nH]c2ccc(F)cc12`, the cytotoxicity at 10 µM was -1.85%.

For `COc1ccc2[nH]cc(C(=O)N3C[C@@H](O)[C@H](N4CCOCC4)C3)c2c1`, the cytotoxicity at 10 µM was -9.06%.

On to `CNCC(=O)N1CCC(c2cccc(Oc3ccccc3)n2)CC1`, for which the cytotoxicity at 10 µM was -11.7%.

As to `COCC(C)(C)NC(=O)CC(c1ccccc1)C(F)(F)F` (stereo unspecified), the cytotoxicity at 10 µM was -50.1%.

For `CCCc1nn(Cc2csc(C(C)C)n2)c(=O)o1`, the cytotoxicity at 10 µM is -47.7%.

On to `CNC(=O)Cn1ccc2ccc(NC(=O)C(C)CSC)cc21` (stereo unspecified), for which the cytotoxicity at 10 µM was -1.1%.

Take `CC(C)c1nc(CC(=O)Nc2cnccc2O)cs1`: the cytotoxicity at 10 µM was 9.89%.

As to `Cc1cccc(C(=O)NCCNS(=O)(=O)c2cccs2)c1C`, the cytotoxicity at 10 µM is -0.642%.

As to `CCCC(C)C(=O)Nc1ccc(OC)nc1N1CCN(C(C)=O)CC1` (stereo unspecified), the cytotoxicity at 10 µM is -5.46%.

Consider `COc1ccc(C(=O)NS(=O)(=O)c2cncc(Br)c2)c(OC)c1`, for which the cytotoxicity at 10 µM is -0.402%.

As to `O=C(CNC(=O)Nc1cccc(Cl)c1SC(F)F)NC1CC1`, the cytotoxicity at 10 µM turned out to be 0.797%.

As to `CC(OCC(F)(F)F)C(=O)N1CCOCC1` (stereo unspecified), the cytotoxicity at 10 µM is -11.9%.

As to `Cc1cnn(CC2CCCN2C(=O)Cc2c(C)noc2C)c1` (stereo unspecified), the cytotoxicity at 10 µM stood at 0.983%.

As for `CCSc1ccc(C(=O)N2CCCCC2C(=O)NC(C)(C)C)cn1` (stereo unspecified), the cytotoxicity at 10 µM was -7.69%.

As for `CC(NCc1cnc(C2CCC2)s1)c1cccc(-n2ccnc2)c1` (stereo unspecified), the cytotoxicity at 10 µM is 4.12%.

Regarding `C=C(C)CN1CCOC(Cn2cncn2)C1` (stereo unspecified), the cytotoxicity at 10 µM is -52%.

For `CCCc1nc(Cn2c(=O)n(C)c3ccccc32)no1`, the cytotoxicity at 10 µM is -43%.

Consider `COc1ccccc1C1(CNCc2ccc(C#N)cc2)CCOCC1`, for which the cytotoxicity at 10 µM stood at 7.62%.

Regarding `O=C1CCCN1c1cccc(CNCc2nc(C3CC3)no2)c1`, the cytotoxicity at 10 µM was -7.11%.

`CCC(CNC(=O)N1CCOCC2(CCOCC2)C1)c1ccccc1` (stereo unspecified): the cytotoxicity at 10 µM worked out at 5.17%.

In the case of `CC(C)(C)c1nnc(CN2CCC(c3cc4ccccc4[nH]3)CC2)o1`, the cytotoxicity at 10 µM turned out to be 24.3%.

Consider `CN(CC1CC1)C(=O)CN(Cc1cccc(O)c1)C1CCC(O)CC1` (stereo unspecified), for which the cytotoxicity at 10 µM is -1.21%.

With `Cc1nccc(NCc2cncc3c2CCN(CCN(C)C)C3)n1`, the cytotoxicity at 10 µM is -104%.

Turning to `CN(C)C(=O)CO[C@H]1CO[C@@]2(CCN(Cc3ccoc3)C2)C1`, the cytotoxicity at 10 µM was -111%.

On to `Cc1nnc(SCC(=O)N2CCc3[nH]nc(C4CCC4)c3C2)o1`, for which the cytotoxicity at 10 µM was -7.09%.

With `OC[C@H]1CN(C2Cc3ccccc3C2)C[C@H]1CN1CCC(O)CC1`, the cytotoxicity at 10 µM is 0.0255%.

For the compound `Cc1cc(CNc2cncc(C(=O)N(C)C)n2)c2[nH]c(C)c(C)c2c1`, the cytotoxicity at 10 µM is -12.2%.

For the compound `CCNC(=O)[C@@H]1C[C@H](NC(=O)c2cc(=O)[nH]c3ccc(C)cc23)CN1C`, the cytotoxicity at 10 µM was determined as 7.44%.

With `CCC(CC)C(=O)N1CCC2(CC1)c1ccccc1[C@@H](OC)[C@@H]2O`, the cytotoxicity at 10 µM stood at 6.75%.

Turning to `N#Cc1ccccc1CC1CCCS(=O)(=O)C1` (stereo unspecified), the cytotoxicity at 10 µM was -3.11%.

Consider `Cc1cc(N[C@@H](CO)c2ccccc2)n2nc(C)c(C)c2n1`, for which the cytotoxicity at 10 µM is -0.054%.

Regarding `CCOc1ccc(C(=O)CCC(=O)N(C)Cc2snnc2C)cc1C`, the cytotoxicity at 10 µM was -2.29%.

On to `CC(C)=CCN1Cc2nnc(C3CCOCC3)n2C(Cc2c[nH]cn2)C1` (stereo unspecified), for which the cytotoxicity at 10 µM is -9.36%.

With `CCC[C@H]1CN(C(=O)c2cc(-c3cccs3)n(C)n2)C[C@@H]1N`, the cytotoxicity at 10 µM was -1.02%.

Turning to `CCn1nc(CC(C)C)cc1C(=O)N1C[C@H](O)[C@@H](N2CCCCC2)C1`, the cytotoxicity at 10 µM came out at 20.7%.

As for `c1cn(Cc2nnc(C3CCN(C4CCOCC4)CC3)n2C2CC2)cn1`, the cytotoxicity at 10 µM worked out at 0.442%.

Take `Cc1cc(C(=O)N2CCCC(c3cc(C(F)(F)F)[nH]n3)C2)[nH]n1` (stereo unspecified): the cytotoxicity at 10 µM was -6.79%.

As for `CC(C)n1ncc2cc(NC(=O)N3CCC(CO)CC3)cnc21`, the cytotoxicity at 10 µM is -14.5%.

With `NC(=O)CN1CCCN(C(=O)CCOc2ccccc2Cl)CC1`, the cytotoxicity at 10 µM is -6.73%.

With `CCCc1noc(CCC(=O)N2CCCC2c2cccs2)n1` (stereo unspecified), the cytotoxicity at 10 µM is -14.4%.

As to `COc1ccc(C)cc1CN(C)CC(=O)NC1(C)CCS(=O)(=O)C1` (stereo unspecified), the cytotoxicity at 10 µM was 1.28%.

`COc1ccc(-c2noc(CN3CCCC3Cn3cccn3)n2)cc1` (stereo unspecified): the cytotoxicity at 10 µM came to 2.88%.

Turning to `COCc1nc(C(=O)N2CCCC2c2ccncc2)cs1` (stereo unspecified), the cytotoxicity at 10 µM is -11.4%.

Turning to `O=C(NCC1CCOC1)N1CCN(Cc2ccc3c(c2)CCO3)CC1` (stereo unspecified), the cytotoxicity at 10 µM was -4.2%.

`O=C(C1COCCO1)N1CCN(Cc2ccc3c(c2)CCO3)CC1` (stereo unspecified): the cytotoxicity at 10 µM is -5.99%.

Consider `CC(=O)N(C)c1nc(CN2CCOC(Cn3cc(C)cn3)C2)cs1` (stereo unspecified), for which the cytotoxicity at 10 µM was -7%.

`COCc1nc(C(=O)N2CCCCC2Cn2cc(C)cn2)cs1` (stereo unspecified): the cytotoxicity at 10 µM turned out to be 3.18%.

On to `FC(F)CNc1cnc(C2CCNCC2)cn1`, for which the cytotoxicity at 10 µM turned out to be 0.83%.

Turning to `O=C(c1ccco1)N1C[C@H]2CCCN(Cc3ccc(F)cc3)[C@H]2C1`, the cytotoxicity at 10 µM is 0.255%.

With `Cc1cc(CN2CC[C@]3(C[C@@H](OCC(=O)N(C)C)CO3)C2)no1`, the cytotoxicity at 10 µM was -105%.

`O=C1NCC[C@]12CN(CC1CCOCC1)C[C@H]2c1ccccc1`: the cytotoxicity at 10 µM is 6.59%.

As for `CC(C)N1CCO[C@H]2CN(Cc3cc[nH]n3)C[C@H]21`, the cytotoxicity at 10 µM was -108%.

`CCc1nc(-c2ccnc(N3CCNCC3)n2)no1`: the cytotoxicity at 10 µM is 11.9%.

With `CN1CCN(c2ncnc3c2CCN(S(=O)(=O)C2CC2)CC3)CC1`, the cytotoxicity at 10 µM was -112%.

For `CNC(=O)C1Cn2ccnc2C2(CCN(Cc3cccc(C)n3)CC2)O1` (stereo unspecified), the cytotoxicity at 10 µM is 7.67%.

With `CO[C@@H]1CCN(Cc2ccoc2)[C@H]1Cc1ccccc1`, the cytotoxicity at 10 µM worked out at 7.46%.

In the case of `COCCN1Cc2nccn2CC(COCc2csc(C)n2)C1` (stereo unspecified), the cytotoxicity at 10 µM came to 6.22%.

For the compound `Fc1cnc(N2CCCC3(COCCN(c4nccs4)C3)C2)nc1` (stereo unspecified), the cytotoxicity at 10 µM was found to be 1.43%.

Regarding `COc1ccccc1CC(=O)N1C[C@@H]2CC[C@H]1CN(Cc1cscn1)C2`, the cytotoxicity at 10 µM was -1.87%.
